Test: Toxicity liver stage against HepG2, at 10uM
Type: cell-based
Design: test concentration 10 uM, cell line HepG2-A16-CD81EGFP
Conditions: human, HepG2-A16-CD81EGFP cells; read-out: INHIBITION
Procedure, shortened: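 Uninfected HepG2-A16-CD81EGFP cells, 3 × 10^3 per well, 1536-well, plated on prespotted compound at 10 μM final, parasite-free screening media added to match infected plates; puromycin 10 μM positive, DMSO 0.5% negative; run in parallel with 48 h PbLuc assay at 37 °C, 5% CO2; viability by CellTiter-Glo luminescence, normalized to controls.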

Row | SMILES | cytotoxicity at 10 µM [%]
1 | O=C(O)CN(C(=O)c1ccccc1)[C@H]1C[C@H]2CCOC[C@H]2C1 | -1.03
2 | COCC(=O)NCC1CCN(Cc2ccsc2)CC1 | -3.88
3 | O=S(=O)(c1ccccc1Cl)N1CCC2(CC1)OCCS2 | -4.84
4 | CC1(C)OCC2(CO1)CN(C(=O)c1cccc3ccccc13)C2 | -7.81
5 | COC(=O)N1CCc2ccccc2C1C(=O)NCC(F)(F)F (stereo unspecified) | -2.96
6 | O=C1CCSCC(C(=O)N2CCC3(CC2)OCCO3)N1 (stereo unspecified) | 0.595
7 | Cn1nc(CNC(=O)c2ccc(OC(F)(F)F)cc2)c2c1CCOC2 | 7.03
8 | Cc1nnc([C@H]2C[C@@H]3CCN(C(=O)C4CCOCC4)C[C@H]3O2)[nH]1 | 16.5
9 | COc1ccc(CC(=O)N2CC[C@@H]3NC(=O)CC[C@@H]32)cc1 | -1.89
10 | O=C(Cn1ccc2ccc(Cl)cc21)NCc1ccc(C(=O)O)cc1 | 7.91
11 | CC(C)n1[nH]c(=O)c2c1NC(=O)CC2c1cccc(Br)c1 (stereo unspecified) | 5.28
12 | O=C(O)c1nnn(-c2ccc(F)c(F)c2)c1-c1ccncc1 | 3.72
13 | CCc1ccccc1-n1nnc(C(=O)O)c1-c1ccccn1 | -6.42
14 | COCC1CN(Cc2ccc(C)o2)Cc2ncn(CC3CC3)c21 (stereo unspecified) | -11
15 | CCOC(=O)N1CCN(C(=O)c2cc(-c3ccc(Cl)cc3Cl)on2)CC1 | 2.42
16 | O=C1CNc2ncnc(Nc3cnn(Cc4cccc(F)c4)c3)c2N1 | 4.67
17 | Cc1nn(C)c2c(NCc3ccncc3)nc(C3CC3)nc12 | -4.17
18 | CC(=O)Nc1ncc(S(=O)(=O)Nc2ccc(F)cc2)s1 | 0.976
19 | CCc1cc(=O)[nH]c(NC2CCN(S(=O)(=O)c3ccccc3)CC2)n1 | -5.49
20 | CS(=O)(=O)N[C@@H]1CN(Cc2ccc3ccccc3c2)C[C@H]1O | -2.92
21 | CC(=O)N1CCC(c2cncc(N3CCCC(O)C3)n2)CC1 (stereo unspecified) | -1.47

Row | SMILES | cytotoxicity at 10 µM [%]
22 | Cc1csc(C(Cc2ccsc2)NC(=O)c2cc(=O)n(C)c(=O)n2C)n1 (stereo unspecified) | -12.3
23 | Cc1ccccc1CC(=O)N1C[C@@H](O)[C@H](N2CCN(C)CC2)C1 | -4.29
24 | O=C(O)C1CN(c2cccc(F)c2)CCO1 (stereo unspecified) | -25.2
25 | O=C(O)C1CN(c2cccc(Cl)c2)CCO1 (stereo unspecified) | -12.4
26 | Cc1nc2ccccn2c1CC(=O)N[C@@H]1CC[C@@H](N2CCCC2)[C@@H]1O | -12.4
27 | Cc1cnc(C(=O)N2Cc3ccccc3OC3(CCOCC3)C2)cn1 | -1.54
28 | Cc1ncc(CN2CCOC(c3ccc(-c4cnn(C)c4)cn3)C2)s1 (stereo unspecified) | -23
29 | CCC(=O)N1CCC(c2cc(Nc3ncccn3)nc(C)n2)C1 (stereo unspecified) | -24
30 | O=C(Cn1ccnc1)N1C[C@@H]2CC[C@H](Oc3ccccc3F)[C@@H]2C1 | -28.9
31 | CN1CCC(c2cccc(CCC(=O)NCC(N)=O)n2)CC1 | -20.1
32 | O=S(=O)(CCOc1ccc(F)cc1)Nc1cnn(CC(F)F)c1 | -4.87
33 | CC(C)c1cc(C(=O)N(c2ccc(F)cn2)C2CCOCC2)on1 | -9.01
34 | N#Cc1ccc(CS(=O)(=O)NC(=O)c2ccc(C#N)cc2)cc1 | 5.47
35 | O=C(Nc1ccccc1-c1ccccc1)NC1CCC2(C1)OCCO2 (stereo unspecified) | 8.84
36 | O=C(NCCN1CCCCCC1)c1cccc(Cl)c1Cl | 5.8
37 | CCOc1cc(F)ccc1NC1CCN(CC(F)(F)F)C1=O (stereo unspecified) | -0.302
38 | O=C(NCCO)Nc1ccc(Cl)cc1-n1cccc1 | 7.82
39 | O=C(NCC(=O)N1CCCC1Cc1cccc(F)c1)c1ccccn1 (stereo unspecified) | -8.51
40 | CN(C)CC1CN(CC(=O)N2CCc3ccccc32)CCO1 (stereo unspecified) | -1.61
41 | CCC(O)CN1CCN(C(=O)C2(c3ccc(C)c(OC)c3)CC2)CC1 (stereo unspecified) | 3.83
42 | N#Cc1ccc(C(=O)N(C2CC2)C2CC(=O)NC2=O)cc1 (stereo unspecified) | -4.64

Row | SMILES | cytotoxicity at 10 µM [%]
43 | O=C(NCCNc1cnccn1)N1CC=C(c2ccc(O)cc2)CC1 | 18.6
44 | COc1ccc(C(CO)NC(=O)Nc2cccc(C(C)=O)c2)cc1 (stereo unspecified) | 3.43
45 | Cc1nc2n(n1)CC(Nc1nc(-c3ccccc3)no1)CC2 (stereo unspecified) | 0.658
46 | Cc1ccc(S(=O)(=O)N(C)CC(N)=O)c(Cl)c1 | 5.79
47 | O=C(Nc1ccccc1OCC(F)F)N[C@@H]1C=C[C@H](CO)C1 | -7.14
48 | CNC(=O)c1ccc(NC(=O)NC(C)c2cc(C)oc2C)cc1 (stereo unspecified) | -12.8
49 | CCC(NC(=O)c1cccc2[nH]ccc12)C(=O)N1CCOCC1 (stereo unspecified) | -4.1
50 | FC(F)(F)c1ccnc(N2CCCCCC2)c1 | 3.02
51 | COCC(C)NC(=O)CN1CCC(CO)CC1 (stereo unspecified) | -6.16
52 | COc1ccc(CCN2CC(n3nc(C)cc3C)C2)cc1 | -9.12
53 | CN(Cc1nnc(C2CC2)n1C)S(=O)(=O)c1ccc(F)c(C#N)c1 | 18.4
54 | OC(CN1CCCCc2ccccc21)Cn1cccn1 (stereo unspecified) | 5.55
55 | CC(C)OCCN(Cc1cccc(O)c1)C1CCC(O)CC1 (stereo unspecified) | 5.81
56 | Cc1ccc(C(C)NC(=O)Nc2ccccc2CN2CCOCC2)o1 (stereo unspecified) | 3.25
57 | CCOC(=O)NC(CNC(=O)CCc1ccccn1)CC(C)C (stereo unspecified) | -4.61
58 | Cc1ccc(-n2nnc(CC(=O)N3CCSCC3)c2C)cc1 | -13.1
59 | Cc1oc(-c2ccsc2)nc1CC(=O)NCCS(C)(=O)=O | -8.6
60 | CC(C)Cc1noc(CN2CCN(C(=O)c3ccco3)CC2)n1 | -5.39
61 | CNS(=O)(=O)c1cc(C(=O)NC2CCOc3ccccc32)cc(C)c1C (stereo unspecified) | 6.82
62 | CCc1cc(CN(C)C(=O)CN2CC(Cc3ccccc3)CC2=O)on1 (stereo unspecified) | -0.28
63 | CCc1cc(N2CCN(C(C)=O)CC2)n2nc(C)c(C)c2n1 | 3.96

Row | SMILES | cytotoxicity at 10 µM [%]
64 | CC(C)C[C@@H](CO)n1cc(-c2cnc(-c3ccco3)nc2)nn1 | -0.662
65 | CC(C)CCN(C)Cc1ccccc1-c1nc(C(C)C)cc(=O)[nH]1 | 5.46
66 | C[C@H](c1ccc(F)cc1)n1c(C2CCC2)n[nH]c1=O | -5.95
67 | C[C@@H]1CN(C(=O)c2ccncc2)CC[C@@]1(O)C1CCOCC1 | 0.301
68 | COc1cccc(C(=O)N2CCc3c(nc(N)[nH]c3=O)C2)c1OC | -9.91
69 | CN(C)c1ncc(-c2c(-c3ccccc3)ncn2C(CO)C(=O)O)cn1 (stereo unspecified) | 0.471
70 | Cc1ccc(NC(=O)c2cc3c(=O)n(C)c(=O)n(C)c3nc2C)cc1Cl | -7.15
71 | O=C(NC[C@]1(O)CN(Cc2ccccc2F)C[C@H]1O)c1ccccn1 | 1.15
72 | CCc1nccn1C1CCCN(C(=O)c2ccc3nnc(C)n3c2)C1 (stereo unspecified) | -8.95
73 | COc1cc(CCC(=O)NC2CCCN(C)C2)ccc1OCC(F)(F)F (stereo unspecified) | -4.54
74 | Cc1cnn(CC2CN(Cc3csc(C4CCCC4)n3)CCO2)c1 (stereo unspecified) | -5.47
75 | CC(=O)Nc1ccc(-n2cncn2)c(F)c1 | -11.3
76 | O=C(Cn1nc(-c2ccc(F)cc2)oc1=O)NCc1ccncc1 | -9.21
77 | CC(=O)N(Cc1noc(C)n1)C1CCN(Cc2cc(C)on2)C1 (stereo unspecified) | 4.38
78 | CC1CCCN(Cc2ccnc(-c3cccnc3)n2)C1 (stereo unspecified) | -6.57
79 | N#Cc1ccc(N2CCC3(CC2)COCCN3Cc2cccnc2)cc1 | -1.77
80 | Cc1ccc(CN2CCC3(CCC3NC(=O)c3ccn(C)c3)CC2)s1 (stereo unspecified) | -151
81 | O=C(c1cnccn1)N1C[C@H]2CC[C@@H](C1)N(S(=O)(=O)c1cccnc1)C2 | -2.03

Source: ChEMBL document CHEMBL4513216, “Probing the Open Global Health Chemical Diversity Library for Multistage-Active Starting Points for Next-Generation Antimalarials” (ACS Infect Dis, 2020)
